Data: ChEMBL document CHEMBL1153215, “Investigation of the sequence and length dependence for cell-penetrating prenylated peptides” (Bioorg Med Chem Lett, 2010)
Where a SMILES comes first, the peptide text is derived from it. Bridges are numbered along the chain shown (N, C = ends). Roman numbers before positions name the chains, in order. The star is where a group is joined. Geranylgeranyl = CC(C)=CCC/C(C)=C/CC/C(C)=C/CC/C(C)=C/C*; Acryloyl(2E,3-(2-furyl)) = O=C(/C=C/c1ccco1)*

Experiments:
Type in all cases: ADME, cell-based
HeLa [1] = experiment: Cellular uptake in human HeLa cells at 0.3 to 3 uM after 1 hr by confocal laser-scanning microscopy
Summary of the method: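 Fluorescein-labelled peptides were incubated with HeLa cells for 1 h, then the cells were washed. Cells were either fixed in 3.7% formaldehyde (1 μM peptide) or imaged live without fixation (3 μM peptide). Hoechst stained the nucleus and wheat germ agglutinin–Alexa Fluor 594 stained the plasma membrane. Internalization was viewed by confocal microscopy.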

HeLa [2] = experiment: Cellular uptake in human HeLa cells at 0.3 to 3 uM by FACS
Summary of the method: (§1)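 HeLa cells were incubated with 0.3, 1.0 or 3.0 μM fluorescein-linked peptide for 1 h at 37 °C. Cells were then trypsinized and washed to remove surface-bound peptide. Fluorescence of 10,000 cells was read by flow cytometry, in triplicate. Values are geometric mean relative fluorescence ± standard deviation.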

HeLa [3] = experiment: Cellular uptake in human HeLa cells at […] at 4 degC condition by FACS
Summary of the method: as §1, with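 “with” for “with 0.3,”, “1.0” for “1.0 or 3.0”, “at 4 °C,” for “for 1 h”, “°C, or under ATP-depleting conditions.” for “°C.”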

HeLa [4] = experiment: Cellular uptake in human HeLa cells at 0.3 to 3 uM at 37 degC condition by FACS; summary of the method: as §1

Activity (HeLa [1])	Activity (HeLa [2])	Activity (HeLa [3])	Activity (HeLa [4])	SMILES
Active	Active	Active	Active	CC(C)=CCC/C(C)=C/CC/C(C)=C/CC/C(C)=C/CSC[C@H](NC(=O)[C@H](CCCNC(=N)N)NC(=O)[C@H](CCCNC(=N)N)NC(=O)/C=C/c1ccco1)C(N)=O
Active	Active	Active	Active	CC(C)=CCC/C(C)=C/CC/C(C)=C/CC/C(C)=C/CSC[C@H](NC(=O)[C@H](CCCNC(=N)N)NC(=O)/C=C/c1ccco1)C(N)=O
Active	Active	Active	Active	CC(=O)N[C@@H](CCCCNC(=O)/C=C/c1ccco1)C(=O)N[C@@H](C)C(=O)N[C@@H](C)C(=O)N[C@@H](C)C(=O)N[C@@H](CO)C(=O)N[C@@H](CCCNC(=N)N)C(=O)N[C@@H](CCCNC(=N)N)C(=O)N[C@@H](CSC/C=C(\C)CC/C=C(\C)CC/C=C(\C)CCC=C(C)C)C(N)=O (Ac-K(Acryloyl(2E,3-(2-furyl)))AAASRRC(Geranylgeranyl)-NH2)
Active	Active	Active	Active	CC(=O)N[C@@H](CCCCNC(=O)/C=C/c1ccco1)C(=O)N[C@@H](C)C(=O)N[C@@H](CO)C(=O)N[C@@H](CCCNC(=N)N)C(=O)N[C@@H](CCCNC(=N)N)C(=O)N[C@@H](CSC/C=C(\C)CC/C=C(\C)CC/C=C(\C)CCC=C(C)C)C(N)=O (Ac-K(Acryloyl(2E,3-(2-furyl)))ASRRC(Geranylgeranyl)-NH2)
Active	Active	Active	Active	CC[C@H](C)[C@H](NC(=O)[C@H](CCCCN)NC(=O)[C@@H](NC(=O)[C@H](CC(N)=O)NC(=O)[C@H](CCCNC(=N)N)NC(=O)[C@@H](N)CSSC[C@H](NC(=O)[C@H](CCCNC(=N)N)NC(=O)[C@H](CCCNC(=N)N)NC(=O)[C@H](CO)NC(=O)[C@H](CCCCN)NC(=O)[C@H](CCCCN)NC(=O)/C=C/c1ccco1)C(=O)N[C@H](C(=O)N[C@@H](CC(C)C)C(=O)N[C@@H](CC(C)C)C(=O)O)C(C)C)[C@@H](C)CC)C(=O)N[C@@H](Cc1c[nH]c2ccccc12)C(=O)N[C@@H](Cc1ccccc1)C(=O)N[C@@H](CCC(N)=O)C(=O)N[C@@H](CC(N)=O)C(=O)N[C@@H](CCCNC(=N)N)C(=O)N[C@@H](CCCNC(=N)N)C(=O)N[C@@H](CC(N)=O)C(=O)N[C@@H](CC(C)C)C(=O)N[C@@H](CCCCN)C(=O)N[C@@H](Cc1c[nH]c2ccccc12)C(=O)N[C@@H](CCCCN)C(=O)N[C@@H](CCCCN)C(=O)O (I: H-CRNIKIWFQNRRNLKWKK-OH / II: {Acryloyl(2E,3-(2-furyl))}-KKSRRCVLL-OH; disulfide I:1-II:6)
